Activity calls are given as the source filed them. The calls are words filed in the database; no cut-off is given here.
Assays:
[1] = test system: Jurkat; assay: Cell cycle arrest in human Jurkat E6-1 cells assessed as accumulation at G2/M phase at 1.2 uM after 24 hrs by FACS flow cytometry; assay type: functional
In short: (§1)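 Jurkat E6 cells cultured in RPMI 1640 with 10% FBS at 37 °C, 5% CO2. Compounds serially diluted in medium, starting 50% above the M21 IC50. 4.0 × 10^5 cells were exposed for 24 h. Cells were washed with PBS, chicken red blood cells added as internal standard, and fixed in ice-cold EtOH. After 1 h on ice in PBS with 1 μg/mL DAPI, phase distribution was read by flow cytometry. DMSO-treated cells served as control.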

[2] = test system: Jurkat; assay: Cell cycle arrest in human Jurkat E6-1 cells assessed as accumulation at G0/G1 phase at 1.2 uM after 24 hrs by FACS flow cytometry; assay type: functional; in short: as §1
[3] = test system: MCF7; assay: Cytotoxicity against human MCF7 cells after 48 hrs by SRB assay; assay type: functional, cell-based; settings: MCF7, 48 h
In short: (§2)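 NCI sulforhodamine B protocol. Cells were grown in high-glucose DMEM with 5% FBS and seeded per well at 4 × 10^3 (HT-29), 3.5 × 10^3 (M21) or 3 × 10^3 (MCF-7), then allowed 24 h to attach. Serial dilutions from 200 μM to 780 nM final were applied in DMSO <0.5% for 48 h. Cells were fixed with cold TCA (10% final) and stained with SRB, with absorbance read at 530–568 nm. Growth inhibition was computed against day-0 plates, giving the 50% inhibitory concentration. At least two experiments in triplicate, CV <10%.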

[4] = test system: M21; assay: Induction of DNA damage response in human M21 cells assessed as phosphorylation of H2AX into gammaH2AX at IC50 after 24 hrs by DAPI staining-based immunofluorescence assay; assay type: functional, cell-based
In short: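 M21 cells (1 × 10^5) on fibronectin-coated coverslips, grown 24 h, then exposed to agent for 24 h at 37 °C; 0.5% DMSO control. Fixed with 3.7% formaldehyde and permeabilized with 0.1% saponin/3% BSA. Probed with mouse anti-H2AX pS139 antibody for 2 h at room temperature. Nuclei counterstained with DAPI; nuclear γH2AX foci viewed by epifluorescence microscopy.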

[5] = Toxicity in fertilized chicken embryo assessed as mortality rate at 10 ug per egg, iv administered on day 11 measured on day 17 CAM assay; assay type: organism-based, Gallus gallus; settings: in vivo, read-out: Activity
In short: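 Fertilized chicken eggs grafted on the CAM with HT-1080 cells (3.5 × 105/egg) received a 100 μL intravenous injection under the CAM on day 11. The drug was diluted in Cremophor EL/99% ethanol/PBS (1/1/14 v/v). Groups held 10–12 eggs and were incubated until day 17, when dead embryos and signs of toxicity were counted per group.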

[6] = test system: HT-1080; assay: Antitumor activity against human HT1080 cells xenografted in chicken chorioallantoic membrane assessed as inhibition of tumor growth at 10 ug per egg, iv administered on day 11 measured on day 17 by CAM assay; assay type: functional
In short: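 HT-1080 fibrosarcoma cells (3.5 × 105/egg) were applied onto freshly exposed CAM of fertilized chicken eggs. On day 11, drug from a DMSO stock was diluted in Cremophor EL/99% ethanol/PBS (1/1/14 v/v) and 100 μL was injected into a vein under the CAM. Groups of 10–12 eggs were kept to day 17, embryos were euthanized at 4 °C for ≥4 h, and tumor wet weight was recorded.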

[7] = test system: HT-29; assay: Cytotoxicity against human HT-29 cells after 48 hrs by SRB assay; assay type: functional, cell-based; settings: HT-29, 48 h; in short: as §2
[8] = test system: Jurkat; assay: Cell cycle arrest in human Jurkat E6-1 cells assessed as accumulation at S phase at 1.2 uM after 24 hrs by FACS flow cytometry; assay type: functional
In short: (§3)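 Jurkat E6 cells grown in RPMI 1640 with 10% FBS at 37 °C, 5% CO2. Compounds were serially diluted in medium starting 50% above the M21 IC50. 4.0 × 10^5 cells were exposed for 24 h, then washed and spiked with chicken red blood cells as internal standard. Cells were fixed in ice-cold ethanol, stained with 1 μg/mL DAPI on ice for 1 h, and phase distribution was read by flow cytometry. The control was 0.5% DMSO.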

[9] = test system: M21; assay: Cytotoxicity against human M21 cells after 48 hrs by SRB assay; assay type: functional, cell-based; settings: M21, 48 h; in short: as §2
[10] = test system: Jurkat; assay: Cell cycle arrest in human Jurkat E6-1 cells assessed as accumulation at S phase at 13 uM after 24 hrs by FACS flow cytometry; assay type: functional; in short: as §3
[11] = test system: Jurkat; assay: Cell cycle arrest in human Jurkat E6-1 cells assessed as accumulation at G0/G1 phase at 13 uM after 24 hrs by FACS flow cytometry; assay type: functional; in short: as §1
[12] = test system: Jurkat; assay: Cell cycle arrest in human Jurkat E6-1 cells assessed as accumulation at G2/M phase at 13 uM after 24 hrs by FACS flow cytometry; assay type: functional; in short: as §1
[13] = test system: Jurkat; assay: Cell cycle arrest in human Jurkat E6-1 cells assessed as accumulation at S phase at 64 uM after 24 hrs by FACS flow cytometry; assay type: functional
In short: (§4)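 Jurkat E6 T-lymphoblasts in RPMI 1640 with 10% FBS, 37 °C, 5% CO2. […] Chicken red blood cells were added as internal standard. Cells were fixed in ice-cold EtOH and stained with 1 μg/mL DAPI on ice for 1 h before flow cytometry of phase distribution. Vehicle control was 0.5% DMSO.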

[14] = test system: Jurkat; assay: Cell cycle arrest in human Jurkat E6-1 cells assessed as accumulation at G2/M phase at 64 uM after 24 hrs by FACS flow cytometry; assay type: functional; in short: as §3
[15] = test system: Jurkat; assay: Cell cycle arrest in human Jurkat E6-1 cells assessed as accumulation at G0/G1 phase at 64 uM after 24 hrs by FACS flow cytometry; assay type: functional; in short: as §1
[16] = test system: Jurkat; assay: Cell cycle arrest in human Jurkat E6-1 cells assessed as accumulation at S phase at 24 uM after 24 hrs by FACS flow cytometry; assay type: functional; in short: as §3
[17] = test system: Jurkat; assay: Cell cycle arrest in human Jurkat E6-1 cells assessed as accumulation at G0/G1 phase at 24 uM after 24 hrs by FACS flow cytometry; assay type: functional; in short: as §1
[18] = test system: Jurkat; assay: Cell cycle arrest in human Jurkat E6-1 cells assessed as accumulation at G2/M phase at 24 uM after 24 hrs by FACS flow cytometry; assay type: functional; in short: as §3
[19] = test system: Jurkat; assay: Cell cycle arrest in human Jurkat E6-1 cells assessed as accumulation at G0/G1 phase at 17 uM after 24 hrs by FACS flow cytometry; assay type: functional; in short: as §1
[20] = test system: Jurkat; assay: Cell cycle arrest in human Jurkat E6-1 cells assessed as accumulation at G2/M phase at 17 uM after 24 hrs by FACS flow cytometry; assay type: functional; in short: as §3
[21] = test system: Jurkat; assay: Cell cycle arrest in human Jurkat E6-1 cells assessed as accumulation at S phase at 17 uM after 24 hrs by FACS flow cytometry; assay type: functional; in short: as §3
[22] = test system: Jurkat; assay: Cell cycle arrest in human Jurkat E6-1 cells assessed as accumulation at G2/M phase at 7.5 uM after 24 hrs by FACS flow cytometry; assay type: functional; in short: as §3
[23] = test system: Jurkat; assay: Cell cycle arrest in human Jurkat E6-1 cells assessed as accumulation at S phase at 7.5 uM after 24 hrs by FACS flow cytometry; assay type: functional; in short: as §4
[24] = test system: Jurkat; assay: Cell cycle arrest in human Jurkat E6-1 cells assessed as accumulation at G0/G1 phase at 7.5 uM after 24 hrs by FACS flow cytometry; assay type: functional; in short: as §1

`Cc1ccccc1OS(=O)(=O)c1ccc(NC(=O)NCCCl)cc1` gave an Activity [1] of 7%, an Activity [2] of 22% and an IC50 [3] of 4.8 µM. The Activity [4] was “Active”, the mortality at 6 days [5] was 15% and the TGI [6] was 60%. The IC50 [7] was 4.7 µM, the Activity [8] was 71% and the IC50 [9] was 2.8 µM.
For `CCCc1ccccc1OS(=O)(=O)c1cccc(NC(=O)NCCCl)c1`, the Activity [10] was 36%, the Activity [11] was 47% and the IC50 [7] was 15 µM. It also gave an Activity [12] of 17% and an IC50 [9] of 17 µM.
Work on `CCc1ccccc1NS(=O)(=O)c1cccc(NC(=O)NCCCl)c1` yielded an IC50 [3] of 46 µM, an Activity [13] of 42% and an Activity [14] of 12%. For the same molecule, the IC50 [7] was 48 µM, the IC50 [9] was 65 µM and the Activity [15] was 46%.
With `Cc1ccccc1OS(=O)(=O)c1cccc(NC(=O)NCCCl)c1` the Activity [16] was 44%, the Activity [17] was 45% and the Activity [18] was 11%. For the same molecule, the IC50 [7] was 33 µM and the IC50 [9] was 40 µM.
Molecule `COc1ccc(OS(=O)(=O)c2ccc(NC(=O)NCCCl)cc2)cc1` has an Activity [19] of 43%, an IC50 [3] of 27 µM and an Activity [20] of 15%. For the same molecule, the Activity [21] was 42% and the IC50 [9] was 18 µM.
Work on `O=C(NCCCl)Nc1cccc(S(=O)(=O)Oc2ccc(O)cc2)c1` yielded an Activity [22] of 22%, an Activity [23] of 54% and an IC50 [3] of 87 µM. The Activity [24] was 24%, the IC50 [7] was 120 µM and the IC50 [9] was 73 µM.
